# Measurements: ChEMBL document CHEMBL1152726, “Discovery of small molecule human C5a receptor antagonists” (Bioorg Med Chem Lett, 2009)
# Calls of active or inactive are those of the source. The rule behind the calls is not given here.
# Assays:
# [1] = molecular target: T1, C5a anaphylatoxin chemotactic receptor 1 (Homo sapiens, UniProt P21730); assay: Displacement of [125I]C5a from human recombinant C5a receptor expressed in HEK cells by membrane binding assay
# T1 sequence (P21730 whole entry): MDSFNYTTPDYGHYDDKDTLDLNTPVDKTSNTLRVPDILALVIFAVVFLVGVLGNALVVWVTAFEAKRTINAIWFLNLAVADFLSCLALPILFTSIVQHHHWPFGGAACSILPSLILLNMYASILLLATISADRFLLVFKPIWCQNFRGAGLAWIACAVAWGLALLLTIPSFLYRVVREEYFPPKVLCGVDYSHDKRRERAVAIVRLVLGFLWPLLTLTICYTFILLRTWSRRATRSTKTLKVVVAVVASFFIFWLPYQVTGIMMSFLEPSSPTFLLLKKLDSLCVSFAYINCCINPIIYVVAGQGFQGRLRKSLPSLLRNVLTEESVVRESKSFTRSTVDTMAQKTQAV
# [2] = molecular target: T2, C5a anaphylatoxin chemotactic receptor 1 (Rattus norvegicus) (UniProt P97520); assay: Antagonist activity at rat recombinant C5a receptor expressed in HEK cells assessed as inhibition of C5a-induced calcium mobilization at 30 uM; format: functional, cell-based; details: HEK293
# T2 sequence (whole entry): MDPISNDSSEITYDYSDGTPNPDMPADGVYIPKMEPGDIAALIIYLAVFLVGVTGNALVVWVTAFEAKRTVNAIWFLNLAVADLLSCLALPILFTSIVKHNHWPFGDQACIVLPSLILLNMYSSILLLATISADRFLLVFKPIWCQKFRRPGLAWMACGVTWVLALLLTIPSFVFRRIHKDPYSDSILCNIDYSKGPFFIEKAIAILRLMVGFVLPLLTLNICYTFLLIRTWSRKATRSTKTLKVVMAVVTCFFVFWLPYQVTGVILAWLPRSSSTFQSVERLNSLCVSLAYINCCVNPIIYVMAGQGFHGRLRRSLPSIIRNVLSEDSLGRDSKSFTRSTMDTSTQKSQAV
# Method in brief: (§1)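 Non-human (dog, mouse or rat) recombinant C5aR cell lines tested for antagonism of C5a-stimulated intracellular calcium mobilization. Values are means of at least two experiments.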
# [3] = molecular target: T1, C5a anaphylatoxin chemotactic receptor 1; assay: Displacement of from human recombinant C5a receptor expressed in HEK cells by membrane binding assay in presence
# [4] = molecular target: T1, C5a anaphylatoxin chemotactic receptor 1; assay: Displacement of [Alexa647]C5a from human recombinant C5a receptor expressed in HEK cells by whole cell binding assay; format: cell-based, HEK293
# Method in brief: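 Whole-cell FMAT competition binding measured inhibition of Alexa-647-labeled C5a binding to HEK-293 cells co-expressing human recombinant C5aR and Gα16. pIC50 derived; values are means of at least two experiments.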
# [5] = Metabolic stability in human liver microsomes assessed as intrinsic clearance
# [6] = molecular target: T3, C5a anaphylatoxin chemotactic receptor 1 (Mus musculus) (UniProt P30993); assay: Antagonist activity at mouse recombinant C5a receptor expressed in HEK cells assessed as inhibition of C5a-induced calcium mobilization at 30 uM; format: functional, cell-based; details: HEK293
# T3 sequence (whole entry): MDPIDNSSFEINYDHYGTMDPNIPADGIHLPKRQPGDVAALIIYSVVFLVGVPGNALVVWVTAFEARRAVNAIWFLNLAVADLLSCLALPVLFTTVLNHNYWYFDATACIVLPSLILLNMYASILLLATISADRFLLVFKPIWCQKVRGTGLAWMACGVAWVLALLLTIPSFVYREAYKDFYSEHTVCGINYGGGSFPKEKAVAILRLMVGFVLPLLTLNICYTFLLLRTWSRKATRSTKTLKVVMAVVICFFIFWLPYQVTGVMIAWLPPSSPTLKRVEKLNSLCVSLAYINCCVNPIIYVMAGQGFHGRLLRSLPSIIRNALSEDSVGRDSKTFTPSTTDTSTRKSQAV
# Method in brief: as §1
# [7] = Metabolic stability in Sprague-Dawley rat hepatocytes assessed as intrinsic clearance measured per 10^6 cells
# [8] = molecular target: T1, C5a anaphylatoxin chemotactic receptor 1; assay: Antagonist activity at human recombinant C5a receptor in HEK cells assessed as inhibition of C5a-induced calcium mobilization; format: functional, cell-based, HEK293
# [9] = molecular target: T4, C5a anaphylatoxin chemotactic receptor 1 (Canis lupus familiaris) (UniProt P30992); assay: Antagonist activity at dog recombinant C5a receptor expressed in HEK cells assessed as inhibition of C5a-induced calcium mobilization at 30 uM; format: functional, cell-based; details: HEK293
# T4 sequence (whole entry): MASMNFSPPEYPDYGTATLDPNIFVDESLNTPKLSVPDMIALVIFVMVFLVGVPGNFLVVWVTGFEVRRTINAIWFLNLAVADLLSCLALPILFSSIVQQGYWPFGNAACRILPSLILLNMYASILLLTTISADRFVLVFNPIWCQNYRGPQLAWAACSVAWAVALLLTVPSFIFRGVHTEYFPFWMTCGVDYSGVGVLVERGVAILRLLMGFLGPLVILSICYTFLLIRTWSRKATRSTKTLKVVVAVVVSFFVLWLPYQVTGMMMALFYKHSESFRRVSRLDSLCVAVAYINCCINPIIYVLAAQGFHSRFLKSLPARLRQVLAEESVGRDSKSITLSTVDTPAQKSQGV
# Method in brief: as §1
# [10] = Lipophilicity, log D at pH 7.4; details: buffer
# [11] = molecular target: T1, C5a anaphylatoxin chemotactic receptor 1
Compound,microsomal CLint ([5]; liver microsomes) [µL/min/mg],hepatocyte CLint [7] [µL/min/1e6 cells],IC50 [8] [µM],logD [10],other results
COc1ccc(N(C(=O)c2ccco2)C(C(=O)NC2CCCC2)c2ccccc2F)c(OC)c1 (centres undefined),> 150,> 150,0.126,–,IC50 [1]: 3.16 µM; Activity [2]: inactive; IC50 [3]: 0.251 µM; IC50 [4]: 0.0794 µM; Activity [6]: inactive; Activity [9]: inactive
CN(C(=O)c1ccccc1)C(C(=O)NC1CCCC1)c1ccccc1F (centres undefined),–,–,> 10,–,–
COc1ccc(N(C(=O)c2ccccc2)C(C(=O)NC[C@@H](C)O)c2ccccc2F)c(OC)c1 (some centres undefined),104,> 150,0.0631,2.55,–
COc1ccc(N(C(=O)c2ccccc2)C(C(=O)NC2CCCC2)c2ccccc2F)c(OC)c1 (centres undefined),–,–,0.0251,3.9,EC50 [11]: 0.123 µM; IC50 [1]: 0.794 µM; Activity [2]: inactive; IC50 [3]: 0.0316 µM; IC50 [4]: 0.0398 µM; Activity [6]: inactive; Activity [9]: inactive
COc1ccc(N(C(=O)c2occc2Cl)C(C(=O)NC[C@@H](C)O)c2ccccc2F)c(OC)c1 (some centres undefined),148,59,0.2,2.2,–
COc1ccc(N(C(=O)c2ccccc2)C(C)C(=O)NC2CCCC2)c(OC)c1 (centres undefined),–,–,> 10,–,–
COc1ccc(N(C(=O)c2ccccc2)C(C(=O)NC(C)CN(C)C)c2ccccc2F)c(OC)c1 (centres undefined),135,33,1,–,–
COc1ccc(N(C(=O)c2ccccc2)C(C(=O)O)c2ccccc2F)c(OC)c1 (centres undefined),–,–,> 10,–,–
COc1ccc(N(C(C)=O)C(C(=O)NC2CCCC2)c2ccccc2F)c(OC)c1 (centres undefined),–,–,0.794,–,–
COc1ccc(N(C(=O)c2ccoc2C)C(C(=O)NC[C@@H](C)O)c2ccccc2F)c(OC)c1 (some centres undefined),134,75,0.0398,–,–
COc1ccc(N(C(=O)c2occc2CO)C(C(=O)NC[C@@H](C)O)c2ccccc2F)c(OC)c1 (some centres undefined),–,8,–,1.4,microsomal CLint ([5]; microsomes): 12 µL/min/mg
COc1ccc(N(C(=O)c2ccccc2)C(C(=O)NC[C@H](C)O)c2ccccc2F)c(OC)c1 (some centres undefined),–,–,> 0.1,–,–
COc1ccc(N(C(=O)c2ccoc2Cl)C(C(=O)NC[C@@H](C)O)c2ccccc2F)c(OC)c1 (some centres undefined),48,33,0.316,2.4,–
COc1ccc(N(C(=O)c2occc2C)C(C(=O)NC[C@@H](C)O)c2ccccc2F)c(OC)c1 (some centres undefined),126,87,0.02,–,–
COCc1ccoc1C(=O)N(c1ccc(OC)cc1OC)C(C(=O)NC[C@@H](C)O)c1ccccc1F (some centres undefined),76,35,0.1,2,–
COc1ccc(N(C(=O)c2occc2CN(C)C)C(C(=O)NC[C@@H](C)O)c2ccccc2F)c(OC)c1 (some centres undefined),12,< 3,3.16,–,–
